Measured values as given in ChEMBL document CHEMBL1177847, “Combating oxidative stress in epilepsy: design, synthesis, quantum chemical studies and anticonvulsant evaluation of 1-(substituted benzylidene/ethylidene)-4-(naphthalen-1-yl)semicarbazides” (Eur J Med Chem, 2010).
Activity calls are given as the source filed them. The rule behind the calls is not given here.

Experiments:
[1] = system: Mus musculus; test: Anticonvulsant activity against maximal electroshock-induced seizures in ip dosed Swiss albino mouse assessed as minimum effective dose after 4 hrs; format: functional; conditions: read-out: MED
Summary of the method: (§1)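 Male Swiss albino mice (18–25 g) received the compound suspended in 5% gum acacia/water, i.p. at 30, 100 and 300 mg/kg (one to four animals per dose). Maximal electroshock was applied at 0.5 and 4 h. Protection meant abolition of the hind limb tonic extensor component. The lowest dose protecting half or more of the mice was recorded.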

[2] = system: Mus musculus; test: Toxicity in subcutaneous pentylenetetrazole-induced Swiss albino mouse assessed as myoclonic jerks at 100 mg/kg, ip after 0.5 hrs; format: organism-based; set-up: dose 100 mg/kg
Summary of the method: (§2)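 Male Swiss albino mice (18–25 g) were dosed i.p. with the compound in 5% gum acacia/water at 30, 100 or 300 mg/kg. Thirty minutes later they received PTZ 85 mg/kg (CD97) and were watched for seizures over 4 h. Readings at 0.5 and 4 h gave the lowest dose active in half or more of the animals. Myoclonic jerks were noted separately.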

[3] = system: Mus musculus; test: Neurotoxicity in ip dosed Swiss albino mouse assessed as minimum dose required to cause impair in motor coordination after 0.5 hrs by rotarod test; format: toxicity, organism-based; conditions: in vivo
Summary of the method: (§3)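 Rotarod motor-impairment test in male Swiss albino mice dosed i.p. at 30, 100 or 300 mg/kg in 5% gum acacia/water. Mice that fell off the rotating rod within 30 s during pretraining were excluded. The dose at which animals fell off was recorded at 0.5 and 4 h.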

[4] = system: Mus musculus; test: Anticonvulsant activity against maximal electroshock-induced seizures in ip dosed Swiss albino mouse assessed as minimum effective dose after 0.5 hrs; format: functional; conditions: read-out: MED; summary of the method: as §1
[5] = system: Mus musculus; test: Anticonvulsant activity against subcutaneous pentylenetetrazole-induced seizures in ip dosed Swiss albino mouse assessed as minimum effective dose after 4 hrs; format: functional; conditions: read-out: MED; summary of the method: as §2
[6] = system: Mus musculus; test: Neurotoxicity in ip dosed Swiss albino mouse assessed as minimum dose required to cause impair in motor coordination after 4 hrs by rotarod test; format: toxicity, organism-based; conditions: in vivo; summary of the method: as §3
[7] = system: Mus musculus; test: Restoration of GSH level in subcutaneous pentylenetetrazole treated Swiss albino mouse brain assessed per gram of tissue at 100 mg/kg, ip after 4 hrs; format: functional; conditions: route intraperitoneal
Summary of the method: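 Brains were taken from PTZ-treated mice 4 h after 100 mg/kg i.p. dosing. Tissue was deproteinized with an equal volume of 10% TCA for 2 h at 4 °C and centrifuged at 2000 g for 15 min. The supernatant was mixed with 0.4 M Tris (pH 8.9) containing 0.02 M EDTA, and 0.01 M DTNB was added before spectrophotometric reading. n = 6.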

[8] = system: Mus musculus; test: Restoration of SOD activity in subcutaneous pentylenetetrazole treated Swiss albino mouse brain assessed per mg of protein at 100 mg/kg, ip after 4 hrs; format: functional; conditions: route intraperitoneal
Summary of the method: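 The ethanol phase of an ethanol/chloroform (5:3) extract of brain supernatant was used, from PTZ-treated mice 4 h after 100 mg/kg i.p. Superoxide was generated by xanthine–xanthine oxidase at pH 10.2 with NBT, 20 min at 25 °C. The reaction was stopped with CuCl2 and read at 560 nm. One unit gives 50% inhibition of NBT reduction; results are expressed as U/mg protein. n = 6.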

[9] = system: Mus musculus; test: Anticonvulsant activity against subcutaneous pentylenetetrazole-induced seizures in ip dosed Swiss albino mouse assessed as minimum effective dose after 0.5 hrs; format: functional; conditions: read-out: MED; summary of the method: as §2
[10] = system: Mus musculus; test: Neurotoxicity in ip dosed Swiss albino mouse assessed as impair in motor coordination at 300 mg/kg, ip after 0.5 hrs by rotarod test; format: toxicity, organism-based; set-up: dose 300 mg/kg, route intraperitoneal; conditions: in vivo; summary of the method: as §3
[11] = system: Mus musculus; test: Restoration of GSH peroxidase activity in subcutaneous pentylenetetrazole treated Swiss albino mouse brain assessed per mg of protein at 100 mg/kg, ip after 4 hrs; format: functional; conditions: route intraperitoneal
Summary of the method: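 Brain homogenate came from PTZ-treated mice 4 h after 100 mg/kg i.p. dosing, using the 10500 × g supernatant. Samples were equilibrated 5 min at 25 °C, started with H2O2, and A340 was followed for 5 min. n = 6.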

[12] = system: Rattus norvegicus; test: Anticonvulsant activity against subcutaneous pentylenetetrazole-induced seizures in Wistar albino rat at 50 mg/kg, ip after 2 hrs; format: functional
[13] = system: Mus musculus; test: Neurotoxicity in ip dosed Swiss albino mouse assessed as impair in motor coordination at 300 mg/kg, ip after 4 hrs by rotarod test; format: toxicity, organism-based; set-up: dose 300 mg/kg, route intraperitoneal; conditions: in vivo; summary of the method: as §3
[14] = system: Mus musculus; test: Reduction of lipid peroxidation in subcutaneous pentylenetetrazole treated Swiss albino mouse brain assessed reduction of malondialdehyde level per mg of protein at 100 mg/kg, ip after 4 hrs by TBARS assay; format: functional; conditions: route intraperitoneal
Summary of the method: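 PTZ-treated mice were dosed at 100 mg/kg i.p. and decapitated 4 h after the last injection. Brains were homogenized in four volumes of ice-cold 50 mM Tris-HCl, pH 7.4, and spun at 3000 × g for 15 min. TBARS in the supernatant was read at 532 nm in the upper organic layer and expressed as nmol MDA/mg protein. n = 6, mean ± S.E.M.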

[15] = system: Mus musculus; test: Anticonvulsant activity against subcutaneous pentylenetetrazole-induced seizures in Swiss albino mouse at 300 mg/kg, ip after 4 hrs; format: functional, organism-based; set-up: dose 300 mg/kg; summary of the method: as §2
[16] = system: Mus musculus; test: Anticonvulsant activity against subcutaneous pentylenetetrazole-induced seizures in Swiss albino mouse at 300 mg/kg, ip after 0.5 hrs; format: functional, organism-based; set-up: dose 300 mg/kg; summary of the method: as §2
[17] = system: Mus musculus; test: Toxicity in subcutaneous pentylenetetrazole-induced Swiss albino mouse assessed as death at 30 to 300 mg/kg, ip after 4 hrs; format: organism-based; set-up: dose 30-300 mg/kg
Summary of the method: (§4)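 Male Swiss albino mice (18–25 g) given compound suspended in 5% gum acacia/water, i.p. at 30, 100 or 300 mg/kg, one to four animals per dose. PTZ at 85 mg/kg was injected 30 min after compound. Animals were examined 0.5 and 4 h after administration, and death following tonic extension was noted. The maximum dose was 300 mg/kg.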

[18] = system: Mus musculus; test: Anticonvulsant activity against maximal electroshock-induced seizures in Swiss albino mouse at 300 mg/kg, ip after 4 hrs; format: functional, organism-based; set-up: dose 300 mg/kg; summary of the method: as §1
[19] = system: Mus musculus; test: Anticonvulsant activity against maximal electroshock-induced seizures in Swiss albino mouse at 300 mg/kg, ip after 0.5 hrs; format: functional, organism-based; set-up: dose 300 mg/kg; summary of the method: as §1
[20] = system: Mus musculus; test: Toxicity in subcutaneous pentylenetetrazole-induced Swiss albino mouse assessed as death at 30 to 300 mg/kg, ip after 0.5 hrs; format: organism-based; set-up: dose 30-300 mg/kg; summary of the method: as §4

| Compound | minimal effective dose [1] [mg/kg] | Activity [3] [mg/kg] | minimal effective dose [4] [mg/kg] | Activity [6] [mg/kg] | minimal effective dose [9] [mg/kg] | Activity [13] | Activity [15] | Activity [18] | Activity [19] | other results |
| --- | --- | --- | --- | --- | --- | --- | --- | --- | --- | --- |
| CN(C)c1ccc(/C=N/NC(=O)Nc2cccc3ccccc23)cc1 | 100 | 100 | 100 | 100 |  |  |  |  |  | Activity [2]: Toxic; minimal effective dose [5]: 300 mg/kg |
| COc1ccc(/C=N/NC(=O)Nc2cccc3ccccc23)cc1OC | 100 |  | 100 |  | 100 | Non-toxic |  |  |  | Activity [7]: 18.51 µg; Activity [8]: 1.45 U; Activity [10]: Non-toxic; minimal effective dose [5]: 300 mg/kg; Activity [11]: 1.62 U; Activity [12]: inactive; Activity [14]: 2.53 nmol |
| O=C1NC(=O)C(c2ccccc2)(c2ccccc2)N1 [PHENYTOIN] | 30 | 100 | 30 | 100 |  |  | inactive |  |  | Activity [16]: inactive |
| O=C(N/N=C/c1ccccc1O)Nc1cccc2ccccc12 |  | 300 |  | 300 | 300 |  |  | inactive | inactive | Activity [17]: Toxic |
| O=C(N/N=C/c1ccc(Cl)cc1)Nc1cccc2ccccc12 | 300 | 300 |  |  | 300 | Non-toxic | inactive |  | inactive |  |
| COc1ccc(/C=N/NC(=O)Nc2cccc3ccccc23)cc1 |  | 300 | 300 |  |  | Non-toxic | inactive | inactive |  | Activity [20]: Toxic |
| COc1cccc(/C=N/NC(=O)Nc2cccc3ccccc23)c1 | 300 | 100 |  |  | 100 | Non-toxic | inactive |  | inactive |  |
| O=C(N/N=C/c1ccccc1[N+](=O)[O-])Nc1cccc2ccccc12 | 300 | 300 |  |  | 300 | Non-toxic | inactive |  | inactive |  |
| O=C(N/N=C/c1ccccc1Cl)Nc1cccc2ccccc12 |  |  |  | 300 | 300 |  | inactive | inactive | inactive | Activity [10]: Non-toxic |
| COc1cc(/C=N/NC(=O)Nc2cccc3ccccc23)ccc1O |  | 100 | 300 | 100 | 300 |  | inactive | inactive |  |  |
| C/C(=N\NC(=O)Nc1cccc2ccccc12)c1ccc(C)cc1 |  | 300 |  | 300 | 300 |  | inactive | inactive | inactive |  |
| O=C(N/N=C/c1ccc(Br)cc1)Nc1cccc2ccccc12 | 300 | 300 | 300 | 300 | 300 |  | inactive |  |  |  |
